Measurements reported in ChEMBL document CHEMBL1135936, “6-[2-(Phosphonomethoxy)alkoxy]pyrimidines with antiviral activity” (J Med Chem, 2002).
≈ marks a conversion by molar mass, not a printed value.

What was measured:
[1] = test system: CCRF-CEM; test: (§1) In vitro cytotoxicity against CCRF-CEM T lymphoblastoid cells; assay type: functional, Homo sapiens; set-up: concentration or dose not given beside the values
Method in brief: (§2)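 Cells were grown for 72 h at a constant compound concentration of 10 µM, then counted. Growth inhibition is given relative to cell counts in control cultures grown in medium without compound. Lines: mouse L1210 and L929, human HeLaS3 and CCRF-CEM.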

[2] = test system: CCRF-CEM; test: Inhibition of Human immunodeficiency virus (HIV) -1 III B strain induced cytopathicity in CEM cell line; assay type: functional, cell-based
Method in brief: (§3)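 CEM cells were infected with 100 CCID50 per mL of HIV-1 (IIIB) or HIV-2 (ROD). Cells were seeded into wells containing dilutions of compound and incubated 4 days at 37 °C. CEM giant cell formation was then examined microscopically.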

[3] = test system: CCRF-CEM; test: Inhibition of Human immunodeficiency virus (HIV)-2 ROD strain induced cytopathicity in CEM cell line; assay type: functional, cell-based; method in brief: as §3
[4] = test system: Moloney murine sarcoma virus; test: Inhibition of moloney sarcoma virus (MSV) induced cytopathicity in C3H/3T3 embryo fibroblast cells; assay type: functional, organism-based
Method in brief: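 C3H/3T3 murine embryo fibroblasts were seeded in 48-well plates and infected 24 h later with 80 focus-forming units of MSV. MSV stock was prepared from tumours in NMRI mice. Virus adsorbed for 10-120 min at 37 °C, then fresh medium with compound dilutions was added. Transformation was examined microscopically after 6 days.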

[5] = test system: E6SM; test: Inhibition of Herpes simplex virus-1, KOS strain induced cytopathicity in E6SM cell line; assay type: functional, cell-based; details: Homo sapiens
Method in brief: (§4)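 Inhibition of virus-induced cytopathicity in confluent cell cultures in 96-well plates inoculated with 100 CCID50 of virus; 1 CCID50 is the virus dose infecting 50% of cultures. EC50 is based on reduction of cytopathicity.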

[6] = test system: E6SM; test: Inhibition of Herpes simplex virus-2 (G strain) induced cytopathicity in E6SM cell line; assay type: functional, cell-based; details: Homo sapiens; method in brief: as §4
[7] = test system: E6SM; test: Inhibition of thymidine kinase deficient Herpes simplex virus-1 VMW 1837 strain induced cytopathicity in E6SM cell line; assay type: functional, cell-based; details: Homo sapiens; method in brief: as §4
[8] = test system: Human alphaherpesvirus 3; test: Inhibition of Thymidine kinase deficient (TK-) Varicella-Zoster virus (VZV) 07/1 strain induced cytopathicity n HEL cell line; assay type: functional, organism-based; details: Human alphaherpesvirus 3, tk-07, HEL; method in brief: as §4
[9] = test system: HEL; test: Inhibition of Thymidine kinase deficient (TK-) Varicella-Zoster virus (VZV) YS/R strain induced cytopathicity in HEL cell line; assay type: functional, cell-based; details: Homo sapiens; method in brief: as §4
[10] = test system: HEL; test: Inhibition of Varicella-Zoster virus (VZV) OKA strain induced cytopathicity in HEL cell line; assay type: functional, cell-based; details: Homo sapiens; method in brief: as §4
[11] = test system: HEL; test: Inhibition of Varicella-Zoster virus (VZV) YS strain induced cytopathicity in HEL cell line; assay type: functional, cell-based; details: Homo sapiens; method in brief: as §4
[12] = test system: HeLa; test: In vitro cytotoxicity against human cervix carcinoma HeLa S3 cells; assay type: functional; set-up: concentration or dose not given beside the values; method in brief: as §2
[13] = test system: L929; test: (§5) In vitro cytotoxicity against murine L929 cells; assay type: functional, Mus musculus; set-up: concentration or dose not given beside the values; method in brief: as §2
[14] = test system: L1210; test: (§6) In vitro cytotoxicity against L1210 mouse leukemia cells; assay type: functional; set-up: concentration or dose not given beside the values; method in brief: as §2
[15] = test system: CCRF-CEM; test: as §1; assay type: functional, Homo sapiens; method in brief: as §2
[16] = test system: L929; test: as §5; assay type: functional, Mus musculus; method in brief: as §2
[17] = test system: L1210; test: as §6; assay type: functional; method in brief: as §2
[18] = test system: unidentified adenovirus; test: Effective concentration for the inhibition of adenovirus; assay type: functional, organism-based
Method in brief: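 HEL fibroblasts, confluent, infected on day 0 with 100 CCID50 of human adenovirus type 2 or type 3. After 2 h adsorption at 37 °C, virus was removed and replaced by serial compound dilutions. Cytopathic effect was scored microscopically on day 7-10 p.i. to derive EC50 and minimum cytotoxic concentration.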

[19] = test system: CCRF-CEM; test: Inhibitory activity against CCRF-CEM cells; assay type: functional, cell-based; details: Homo sapiens
Method in brief: (§7)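 CCRF-CEM, L1210 and L929 cells were grown with compound for 72 h and then counted. Cell growth inhibition is expressed relative to untreated control cultures, and IC50 is given in µM.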

[20] = test system: L1210; test: Inhibitory activity against L1210 cells; assay type: functional, cell-based; details: Mus musculus; method in brief: as §7
[21] = test system: L929; test: Inhibitory activity against L929 cells; assay type: functional, cell-based; details: Mus musculus; method in brief: as §7
[22] = test system: HEL; test: Inhibitory activity against HEL cell proliferation; assay type: functional, cell-based; details: Homo sapiens

SMILES | Control [1] [%] | EC50 [2] [µg/mL] | EC50 [3] [µg/mL] | EC50 [4] [µg/mL] | EC50 [5] [µg/mL] | EC50 [6] [µg/mL] | EC50 [7] [µg/mL] | EC50 [8] [µg/mL] | EC50 [9] [µg/mL] | EC50 [10] [µg/mL] | EC50 [11] [µg/mL] | Control [12] [%] | Control [13] [%] | Control [14] [%] | also measured
Nc1nc(OCCOCP(=O)(O)O)cc(OCCOCP(=O)(O)O)n1 | 109 | 57 (≈ 141 µM) | 80 (≈ 198 µM) | 43 (≈ 107 µM) | 240 (≈ 595 µM) | > 400 | 240 (≈ 595 µM) | > 50 | > 50 | 50 (≈ 124 µM) | > 50 | 72 | 56 | 77 | 
Nc1ncnc2c1ncn2CCOCP(=O)(O)O [ADEFOVIR] |  | 1.8 (≈ 6.59 µM) | 2.5 (≈ 9.15 µM) | 0.25 (≈ 0.915 µM) | 7 (≈ 25.6 µM) | 7 (≈ 25.6 µM) | 7 (≈ 25.6 µM) | 10 (≈ 36.6 µM) | 10 (≈ 36.6 µM) | 10 (≈ 36.6 µM) | 10 (≈ 36.6 µM) |  |  |  | 
Nc1cc(=O)n(CCOCP(=O)(O)O)c(N)n1 | 95 | 80 (≈ 303 µM) | 25 (≈ 94.6 µM) | 2.92 (≈ 11.1 µM) | 240 (≈ 908 µM) | > 400 | > 400 | > 50 | > 50 | 32 (≈ 121 µM) | > 50 | 93 | 96 | 76 | 
Cc1cc(=O)n(CCOCP(=O)(O)O)c(N)n1 | 100 | > 100 | > 100 | 122 (≈ 464 µM) | > 400 | > 400 | > 400 | > 50 | > 50 | > 50 | > 50 | 83 | 81 | 95 | 
Nc1nc(OCCOCP(=O)(O)O)cc(=O)n1CCOCP(=O)(O)O |  | > 100 | > 100 | 107 (≈ 265 µM) | > 400 | > 400 | > 400 | > 50 | > 50 | > 50 | > 50 | 72 |  |  | Control [15]: 101%; Control [16]: 77%; Control [17]: 80%
Nc1nc(N)c2ncn(CCOCP(=O)(O)O)c2n1 [PMEDAP] |  |  |  |  |  |  |  |  |  |  |  |  |  |  | EC50 [18]: 47 µg/mL (≈ 163 µM)
CC(C)OP(=O)(COCCOc1cc(N)ncn1)OC(C)C |  | > 20 | > 20 |  | > 400 | > 400 | > 400 | > 50 | > 50 | > 50 | > 50 |  |  |  | 
Nc1cc(=O)n(CCOCP(=O)(O)O)cn1 | 86 | > 100 | > 100 | 138 (≈ 554 µM) | > 400 | > 400 | > 400 | > 50 | > 50 | > 50 | > 50 | 94 | 90 | 98 | 
Nc1cc(O)ncn1 |  | > 100 | > 100 |  | > 400 | > 400 | > 400 | > 50 | > 50 | > 50 | > 50 |  |  |  | 
Cc1cc(OCCOCP(=O)(O)O)nc(N)n1 | 95 | > 100 | > 100 | 89 (≈ 338 µM) | > 400 | > 400 | > 400 | > 50 | > 50 | > 50 | > 50 | 87 | 85 | 99 | 
Nc1cc(OCCOCP(=O)(O)O)nc(N)n1 | 63 | 0.8 (≈ 3.03 µM) | 0.43 (≈ 1.63 µM) | 0.04 (≈ 0.151 µM) | 6.5 (≈ 24.6 µM) | 24 (≈ 90.8 µM) | 9.6 (≈ 36.3 µM) | 2.5 (≈ 9.46 µM) | 1.6 (≈ 6.06 µM) | 1.2 (≈ 4.54 µM) | 1.1 (≈ 4.16 µM) | 89 | 61 | 62 | IC50 [19]: 12.4 µM; IC50 [20]: 25 µM; IC50 [21]: 25 µM; IC50 [22]: 50 µg/mL (≈ 189 µM)
Nc1nc(NC2CC2)cc(=O)n1CCOCP(=O)(O)O |  | > 100 | > 100 |  | > 16 | > 16 | > 16 | > 50 | > 50 | > 50 | > 50 |  |  |  | 
